Laboratory results: PMC3736091 (Molecular cancer therapeutics, 2013)
Blank lines part the entries; values can stand above or below the compound they belong to.

Columns and labels:
[1] = tested on: SW620 cells; experiment: Clonogenic survival assay, SW620; type: cell-based, human; conditions: 16 hr
In short: (§1)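 Clonogenic assay in RPMI 1640 + 10% FBS, 37°C, 5% CO2, <30 passages; HCT116-N7 stably expresses HPV16 E6. Exponentially growing cells had 16 h exposure to cytotoxic (etoposide, doxorubicin or camptothecin; etoposide 1 μM for the bar data) ± test compound 1 μM in 0.5% DMSO, then were seeded for colonies. Survival was normalised to DMSO or inhibitor-alone control. Enhancement factor = survival cytotoxic alone ÷ survival combination, per experiment; 3 independent experiments.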

[2] = tested on: LoVo cells; experiment: Clonogenic survival assay, LoVo; type: cell-based, human; conditions: LoVo, 16 hr
In short: as §1

[3] = Plasma and tumour concentrations in SW620 tumour-bearing nude mice; type: in vivo
In short: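 Female CD-1 nude mice carried SW620 s.c. flank xenografts (1×10^7 cells) of ~650 mm³. Test compound was given at 50 mg/kg i.p. in equimolar phosphoric acid/saline, pH 4. The comparator ATM inhibitor was given at 10 mg/kg i.p. in phosphoric acid, 5% DMSO, 10% encapsin, pH 4. Dosing volume was 10 ml/kg. Plasma and tumour were sampled at 1 and 4 h and analysed by HPLC; the tumour detection limit was 0.5 μM.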

[4] = tested on: PI3K; conditions: read-out: Enzyme IC50 PI3K; purified enzyme; data previously reported; cited from earlier work
[5] = molecular target: ATM activity in SW620 cells (Homo sapiens, UniProt Q13315); experiment: Inhibition of cellular ATM activity, SW620; type: cell-based; conditions: 10 μM
[6] = tested on: PI4K; conditions: read-out: Enzyme IC50 PI4K; purified enzyme; data previously reported; cited from earlier work
[7] = tested on: human tumour cell lines; conditions: cited from earlier work
[8] = molecular target: ATR (Homo sapiens, UniProt Q13535); conditions: read-out: Enzyme IC50 ATR; purified enzyme; data previously reported; cited from earlier work

ATM activity in SW620 cells, sequence (Q13315 whole entry): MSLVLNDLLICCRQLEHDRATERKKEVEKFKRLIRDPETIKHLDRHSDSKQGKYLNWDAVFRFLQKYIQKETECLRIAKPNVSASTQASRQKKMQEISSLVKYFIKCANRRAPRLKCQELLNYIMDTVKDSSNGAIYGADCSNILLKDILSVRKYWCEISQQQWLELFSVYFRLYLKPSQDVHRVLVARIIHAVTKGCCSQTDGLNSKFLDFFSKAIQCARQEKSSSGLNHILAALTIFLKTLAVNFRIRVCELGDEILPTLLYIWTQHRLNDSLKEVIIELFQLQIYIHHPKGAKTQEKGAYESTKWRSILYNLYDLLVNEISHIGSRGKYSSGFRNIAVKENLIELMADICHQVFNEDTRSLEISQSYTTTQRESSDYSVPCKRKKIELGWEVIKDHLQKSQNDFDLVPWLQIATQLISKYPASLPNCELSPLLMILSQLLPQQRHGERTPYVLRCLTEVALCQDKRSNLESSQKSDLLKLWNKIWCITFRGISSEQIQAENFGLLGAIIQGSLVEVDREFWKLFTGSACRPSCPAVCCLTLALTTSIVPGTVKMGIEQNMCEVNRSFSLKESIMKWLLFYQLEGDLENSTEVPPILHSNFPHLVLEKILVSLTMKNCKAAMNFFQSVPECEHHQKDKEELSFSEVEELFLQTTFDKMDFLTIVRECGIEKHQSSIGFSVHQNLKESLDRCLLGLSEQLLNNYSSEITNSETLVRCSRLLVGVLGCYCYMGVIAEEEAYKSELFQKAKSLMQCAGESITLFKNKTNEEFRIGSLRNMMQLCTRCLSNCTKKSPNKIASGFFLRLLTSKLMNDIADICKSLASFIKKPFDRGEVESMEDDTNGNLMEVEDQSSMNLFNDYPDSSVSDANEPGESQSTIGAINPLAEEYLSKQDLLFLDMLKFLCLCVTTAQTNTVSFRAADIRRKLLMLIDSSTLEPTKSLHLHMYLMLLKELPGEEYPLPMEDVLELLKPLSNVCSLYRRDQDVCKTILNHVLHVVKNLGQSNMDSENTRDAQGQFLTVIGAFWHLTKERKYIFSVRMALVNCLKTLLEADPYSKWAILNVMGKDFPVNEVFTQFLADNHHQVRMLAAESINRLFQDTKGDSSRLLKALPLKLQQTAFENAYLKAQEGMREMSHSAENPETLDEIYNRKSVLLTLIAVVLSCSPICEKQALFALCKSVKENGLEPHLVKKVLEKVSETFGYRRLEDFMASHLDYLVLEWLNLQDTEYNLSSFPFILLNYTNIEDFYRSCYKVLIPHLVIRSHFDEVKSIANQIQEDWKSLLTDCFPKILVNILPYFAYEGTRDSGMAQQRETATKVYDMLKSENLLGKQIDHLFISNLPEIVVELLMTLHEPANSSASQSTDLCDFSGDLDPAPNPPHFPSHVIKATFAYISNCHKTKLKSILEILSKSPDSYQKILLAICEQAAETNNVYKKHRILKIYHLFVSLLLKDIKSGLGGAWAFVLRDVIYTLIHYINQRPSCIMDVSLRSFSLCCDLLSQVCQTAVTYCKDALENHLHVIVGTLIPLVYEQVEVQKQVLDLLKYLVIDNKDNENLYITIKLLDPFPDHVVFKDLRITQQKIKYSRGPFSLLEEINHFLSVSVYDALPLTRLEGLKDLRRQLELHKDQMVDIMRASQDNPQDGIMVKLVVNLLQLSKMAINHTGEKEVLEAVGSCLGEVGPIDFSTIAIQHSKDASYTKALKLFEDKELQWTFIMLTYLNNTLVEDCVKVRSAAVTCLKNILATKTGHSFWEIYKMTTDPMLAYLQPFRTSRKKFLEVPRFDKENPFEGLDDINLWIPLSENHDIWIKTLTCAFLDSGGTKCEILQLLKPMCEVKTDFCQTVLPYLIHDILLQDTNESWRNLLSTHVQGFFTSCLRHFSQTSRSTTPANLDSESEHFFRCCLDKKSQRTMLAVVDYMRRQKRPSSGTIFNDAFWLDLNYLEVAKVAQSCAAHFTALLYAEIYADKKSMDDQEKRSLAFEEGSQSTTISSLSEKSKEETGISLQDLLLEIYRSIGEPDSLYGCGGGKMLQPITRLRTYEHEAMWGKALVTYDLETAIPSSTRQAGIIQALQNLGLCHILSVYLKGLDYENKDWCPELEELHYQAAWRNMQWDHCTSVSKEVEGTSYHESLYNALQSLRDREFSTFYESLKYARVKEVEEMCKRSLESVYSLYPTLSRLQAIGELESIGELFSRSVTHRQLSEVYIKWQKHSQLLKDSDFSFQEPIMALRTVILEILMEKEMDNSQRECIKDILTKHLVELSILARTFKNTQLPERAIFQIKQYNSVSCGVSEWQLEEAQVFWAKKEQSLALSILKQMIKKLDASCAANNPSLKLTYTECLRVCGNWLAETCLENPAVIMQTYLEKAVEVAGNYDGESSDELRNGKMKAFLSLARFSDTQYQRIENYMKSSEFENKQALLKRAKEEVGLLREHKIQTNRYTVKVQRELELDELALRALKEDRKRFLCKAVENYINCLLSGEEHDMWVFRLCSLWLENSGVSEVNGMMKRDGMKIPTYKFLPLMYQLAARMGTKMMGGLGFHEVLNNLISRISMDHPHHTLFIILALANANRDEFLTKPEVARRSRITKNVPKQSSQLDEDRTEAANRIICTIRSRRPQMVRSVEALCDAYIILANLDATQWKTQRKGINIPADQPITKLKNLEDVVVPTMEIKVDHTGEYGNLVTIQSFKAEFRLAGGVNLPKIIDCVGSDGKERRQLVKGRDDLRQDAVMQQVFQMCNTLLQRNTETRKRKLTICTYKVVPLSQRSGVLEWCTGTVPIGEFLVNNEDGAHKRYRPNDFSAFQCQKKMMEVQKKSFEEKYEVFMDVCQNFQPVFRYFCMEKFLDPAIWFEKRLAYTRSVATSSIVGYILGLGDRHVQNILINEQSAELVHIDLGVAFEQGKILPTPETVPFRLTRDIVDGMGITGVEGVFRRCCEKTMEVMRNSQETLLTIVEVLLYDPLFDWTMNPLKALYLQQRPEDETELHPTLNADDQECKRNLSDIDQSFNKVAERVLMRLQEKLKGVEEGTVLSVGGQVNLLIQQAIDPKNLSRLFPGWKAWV

Compound: CC[C@@]1(O)C(=O)OCc2c1cc1n(c2=O)Cc2cc3ccccc3nc2-1 [Camptothecin, camptothecin, reference compound]
% Survival Cytotoxic alone ([1]; SW620, cytotoxic 10 nM): 2.4 ± 0.2%
% Survival Cytotoxic alone ([2]; cytotoxic 10 nM): 33 ± 7.9%

Compound: COc1cccc2c1C(=O)c1c(O)c3c(c(O)c1C2=O)C[C@@](O)(C(=O)CO)C[C@@H]3O[C@H]1C[C@H](N)[C@H](O)[C@H](C)O1 [Doxorubicin, doxorubicin, reference compound]
% Survival Cytotoxic alone ([1]; SW620, cytotoxic 10 nM): 50 ± 9%
% Survival Cytotoxic alone ([1]; SW620, cytotoxic 100 nM): 0.02 ± 0.01%
% Survival Cytotoxic alone ([2]; cytotoxic 10 nM): 47 ± 3.1%
% Survival Cytotoxic alone ([2]; cytotoxic 100 nM): 2.1 ± 0.5%

Compound: COc1cc([C@@H]2c3cc4c(cc3[C@@H](O[C@@H]3O[C@@H]5CO[C@@H](C)O[C@H]5[C@H](O)[C@H]3O)[C@H]3COC(=O)[C@H]23)OCO4)cc(OC)c1O [Etoposide, etoposide, reference compound]
% Survival Cytotoxic alone ([1]; SW620, cytotoxic 100 nM): 89 ± 8.3%
% Survival Cytotoxic alone ([1]; SW620, cytotoxic 1 μM): 3.8 ± 1.1%
% Survival Cytotoxic alone ([2]; cytotoxic 100 nM): 58 ± 8.3%
% Survival Cytotoxic alone ([2]; cytotoxic 1 μM): 3.9 ± 0.8%

Tumour concentration ([3]; 10 mg/kg i.p., SW620 xenograft, below limit of detection): < 0.5 µM
Plasma concentration ([3]; single dose 10 mg/kg i.p., SW620-bearing nude mice): over 1 μM
Inhibition of ATM activity [5]: substantially inhibited ATM activity
Compound: O=c1cc(-c2cccc3c2Sc2ccccc2S3)oc(N2CCOCC2)c1 [KU55933]
IC50 [4]: 1.7 µM
IC50 [6]: > 10 µM
Concentration needed to induce in vitro chemo- and radio-sensitisation [7]: 10 µM
IC50 [8]: > 10 µM
